Source: PubChem
rRNA inh HTS = inhibitors of bacterial rRNA selective over humanized ribosomes. E. coli WT GFP vs humanized-ribosome RFP mutants, fluorescence, 24 h; stronger effect = lower value; DMSO median 0, no signal -100. GFP signal change (wild-type ribosome), % (test concentration not listed). 350,000 compounds, 1.6% hits. AID 720706;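 active = significant combined selectivity score with lowered wild-type GFP, culture density cut under 30%, mutant RFP and density less affected; inactive = any of these conditions unmet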
DENV2 CPE = inhibitors of DENV2 cytopathic effect; DENV2-infected cells, cytopathic effect rescue, plate reader; CPE inhibition, % at 9.99 µM; 350,000 compounds, 1.7% hits; in the data active = CPE inhibition above about 20%, passing the limit was not always enough; inconclusive = no clear call, values can overlap the other calls; tested in BHK-21 cells;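 note: 0% = median of neutral control wells and 100% = median of positive control wells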
Cneo AK release = Cryptococcus neoformans lysis via adenylate kinase release; lysis activity, % at 15 µM; AID 651654; 360,000 compounds, 0.2% hits; C. neoformans lysis, adenylate kinase release luminescence, 4 h; normalised: neutral wells 0, clomiphene wells 100;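 active = mean lysis activity across replicates of at least 80%, whatever share of replicates individually reach that level; inactive = mean lysis activity below 80%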
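Material – log-phase Cryptococcus neoformans yeast cells · Input – 5 × 10^6 yeast cells/mL · Medium – fresh YPD growth medium · Doses – single compound concentration per well · Timing – static 4 h at 37 °C with compound, 1 h detection · Detection – adenylate kinase release luminescence · Read-out – signal increase indicating cell lysis · Control set – Clomiphene as positive lysis control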
miR-122 sensor = blocks miR-122 activity in Huh7 sensor cells. activation (reporter increase), % at 12.5 µM. 340,000 compounds, 0.3% hits. Huh7 miR-122 Renilla luciferase sensor, 48 h; neutral wells = 0, positive control = 100;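 active = mean replicate activation score at least 90 and every replicate individually at or above 90; inconclusive = only one of the two criteria met; inactive = neither criterion met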;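 note: higher luciferase means less miR-122 activity so hits act as miR-122 inhibitors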
E-selectin induc = E-selectin induction on HUVECs. P16581. HUVEC E-selectin immunofluorescence imaging; normalized: neutral wells 0, TNF-alpha wells 100. activation, % at 7.58 µM. 260,000 compounds, 0.37% hits;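 active = mean E-selectin-positive cell signal at least 10% of the positive control, reached in at least 60% of replicates, without over 20% cell loss; inconclusive = no rule given, readout overlaps actives, possibly toxicity-flagged; inactive = the rest, including those meeting only one limit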
Target sequence (P16581 whole entry, looked up): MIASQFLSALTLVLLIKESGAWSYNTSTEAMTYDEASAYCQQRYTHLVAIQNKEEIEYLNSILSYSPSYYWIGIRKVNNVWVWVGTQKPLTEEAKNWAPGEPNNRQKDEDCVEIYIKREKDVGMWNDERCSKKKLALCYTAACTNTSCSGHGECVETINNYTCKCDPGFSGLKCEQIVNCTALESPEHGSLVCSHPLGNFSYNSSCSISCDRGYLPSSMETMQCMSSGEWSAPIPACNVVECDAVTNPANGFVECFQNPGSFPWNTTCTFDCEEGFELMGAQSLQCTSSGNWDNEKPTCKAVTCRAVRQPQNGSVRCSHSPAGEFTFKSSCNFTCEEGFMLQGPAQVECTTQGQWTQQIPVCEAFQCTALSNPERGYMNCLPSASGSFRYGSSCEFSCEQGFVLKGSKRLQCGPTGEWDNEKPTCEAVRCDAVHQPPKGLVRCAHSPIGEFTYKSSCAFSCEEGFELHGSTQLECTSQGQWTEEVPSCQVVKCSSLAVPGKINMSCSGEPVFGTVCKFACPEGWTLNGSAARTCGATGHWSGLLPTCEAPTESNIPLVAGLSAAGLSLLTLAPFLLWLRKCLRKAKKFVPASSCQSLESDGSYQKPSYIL
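Assay system: HUVEC primary endothelial cells. Input: 3,000 HUVEC seeded per well. Doses: one compound dose added by pin transfer. Read-out basis: % PE-positive cells. Benchmarks: TNF-alpha high, DMSO low. Detection: immunofluorescence imaging. Buffer or medium: EGM-2, gelatin.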
* = called active by the depositor; u = inconclusive; x = no result shown; ! = a repeat was not active; [ ] = remark or other dose. Rows were chosen to be rich in hits. Some 3.1% of all compounds tested hit in one or more screens of this group.

SMILES	rRNA inh HTS	DENV2 CPE	Cneo AK release	miR-122 sensor	E-selectin induc
CCSC1=NCCN1C(=O)Cc1ccc(-c2ccccc2)cc1	2	3	x	x	x
COc1ccc(NC(=O)CSc2ccccn2)c([N+](=O)[O-])c1	-26*	0	1	-1	0
C[C@@H]1CN([C@H](C)CO)C(=O)c2cc(NC(=O)Nc3ccc(C(F)(F)F)cc3)ccc2O[C@@H](C)CCCCO[C@@H]1CN(C)Cc1ccc(Cl)c(Cl)c1	-6	-2	4	6[16.7 µM]	0
O[C@@H]1CN(Cc2cccs2)[C@@H](c2ccccc2)C[C@H]1n1cc(-c2ccc(F)cc2)nn1	-2	51*	-1	46	x
CN1C(=O)c2cc(NC(=O)Cc3ccccc3)ccc2OC[C@@H]2O[C@@H](CC(=O)O)CC[C@@H]21	3	-2	6	-17[16.7 µM]	0
COc1ccc2c(c1)c1nnc(SCC(=O)Nc3ccccc3F)nc1n2C	12	51*	1	-10	x
CN(C)C(=O)[C@@H]1[C@@H](CO)[C@@H]2Cn3c(ccc(-c4ccccc4F)c3=O)[C@@H]2N1C(=O)c1cnccn1	3	7	-3	-3[16.7 µM]	-2
COc1ccc(S(=O)(=O)N2N=C(C)Oc3ccccc3C2=O)cc1	x	x	-1	123*	x
COc1ccc(CN(C)C[C@@H]2OCCCC[C@@H](C)Oc3ccc(NS(C)(=O)=O)cc3C(=O)N([C@H](C)CO)C[C@H]2C)cc1	1	x	x	-4[16.7 µM]	0
O=C1c2c(Br)c(Br)c(Br)c(Br)c2C(=O)N1c1ccccn1	27	6	-1	x	0
C[C@H]1CN([C@@H](C)CO)C(=O)c2cc(NC(=O)Nc3cccc4ccccc34)ccc2O[C@@H]1CN(C)C(=O)Nc1ccccc1	-3	2	0	10[16.7 µM]	0
C[C@H](CO)N1C[C@H](C)[C@@H](CN(C)Cc2ccc3c(c2)OCO3)Oc2c(NC(=O)C3CCCCC3)cccc2C1=O	-3	122*!	-1	u	0
O=S(=O)(Nc1ccn(-c2ccccc2)n1)c1ccc(Br)cc1	-46*	-9	0	-2	x
Cc1cc(-c2onc3ccc(Cl)cc23)ccc1O	-31*	3	-8	4	x
CO[C@H]1CN(C)C(=O)c2ccc(NC(C)=O)cc2OC[C@H](C)N(C(=O)C2CCC2)C[C@@H]1C	1	30*	x	x	0
COc1cccc(C(=O)Nc2ccc3c(c2)C(=O)N(C)C[C@H](OC)[C@H](C)CN(C(=O)C2CCCC2)[C@@H](C)CO3)c1	-3	38*	-1	10[16.7 µM]	0
O=C(CN1CCN(c2cccc(C(F)(F)F)c2)CC1)N(C1CCCC1)C1CCS(=O)(=O)C1 (stereo not drawn)	0	51*	2	-11	x
COCC(=O)N(C)C[C@@H]1Oc2ncc(-c3ccccc3OC)cc2C(=O)N([C@H](C)CO)C[C@H]1C	0	u	5	3[16.7 µM]	0
CNC(=O)C[C@@H]1CC[C@H]2[C@H](COc3ccc(NC(=O)c4ccc(F)c(F)c4)cc3C(=O)N2C)O1	-1	-8	71	14[16.7 µM]	0
COCC(=O)N1CC2(C1)[C@@H](c1ccc(C3=CCCC3)cc1)[C@H](CO)N2C(=O)COC	1	-2	x	x	0
CCN(C[C@@H]1N[C@@H](CO)[C@H]1c1ccc(-c2ccccc2)cc1)C(=O)COC	2	24*	-9	6[16.7 µM]	0
CC(Oc1cc2oc(=O)c3c(c2cc1Cl)CCC3)C(=O)NCC1CCC(C(=O)O)CC1 (stereo not drawn)	2	-4	-1	-5	x
CCn1c(CNc2ccc(Cl)cc2)nnc1SCC#N	2	-1	x	x	56*
O=C(Cc1csc(-c2ccccc2)n1)Nc1ccc(C(F)(F)F)cc1	x	x	1	25	x
CCC(=O)N1CC[C@@H]2[C@@H](CO)Nc3ccc(-c4ccc(OC)cc4)cc3[C@@H]21	-2	131*	-18	-1[16.7 µM]	0
CCOc1ccc2ccc(OCC)c(/C=N/n3cnnc3)c2c1	-27*	5	-2	x	0
